Measured values reported in publication PMC10042892 (Clinical Pharmacokinetics, 2023).
Where two headings read alike, the source gives them in different places.

Key:
[1] = test system: patients with advanced breast cancer; experiment: Patient subgroup safety analysis by renal function; type: in vivo, human; conditions: for AEs leading to discontinuations / Dose modifications owing to renal toxicity / Incidence of thrombocytopenia / On-treatment deaths / QT interval prolongation events: ribociclib group
How it was run: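 Safety by renal function group in X2107, MONALEESA-2, MONALEESA-3 and MONALEESA-7 (NSAI only). Starting dose 600 mg, 3 weeks on/1 week off. Drug-related AEs were managed by reducing to 400 or 200 mg. Patients with severe RI were excluded from these studies.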

[2] = type: in vivo, human; conditions: for Increase in AUCinf compared with normal renal function / Increase in Cmax compared with normal renal function: single 400-mg dose; for Exposure of metabolite higher compared with normal renal function: single 400-mg dose of ribociclib
[3] = pharmacokinetic data; cited from earlier work
[4] = test system: patients with advanced breast cancer; experiment: Patient subgroup efficacy analysis; type: in vivo, human; conditions: for PFS HR (95% CI) RIB vs PBO: Cox proportional-hazards model stratified by study; for Median PFS (95% CI): Kaplan–Meier, local investigator's assessment
How it was run: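 Pooled data: MONALEESA-2 (full analysis set), MONALEESA-3 (first-line patients) and MONALEESA-7 (NSAI only). Starting dose 600 mg, 3 weeks on/1 week off. Severe RI was excluded. PFS by local investigator assessment. Median PFS by Kaplan–Meier; hazard ratio from a Cox proportional-hazards model stratified by study.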

plasma protein = conditions: cited from earlier work
[5] = baseline eGFR as a continuous covariate; patients; cited from earlier work
[6] = cited from earlier work
[7] = cited from earlier work; remark: listed apart in the source
non-cancer subjects = experiment: Study A2116: safety; type: in vivo, human; conditions: single 400-mg dose
How it was run: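 Phase I, open-label, multicenter, parallel-group, two-part study. Single oral 400-mg dose in non-cancer subjects with varying renal impairment vs matched normal-function subjects. Part I enrolled normal function, severe RI and ESRD not on dialysis.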

[8] = cited from earlier work; remark: listed apart in the source
[9] = Subgroup analysis for letrozole PK by renal function; type: in vivo, human; conditions: X2107 and MONALEESA-7, no moderate RI available, data on file
[10] = cited from earlier work; remark: listed apart in the source

CN(C)C(=O)c1cc2cnc(Nc3ccc(N4CCNCC4)cn3)nc2n1C1CCCC1 [ribociclib]
Median time to the first dose reduction ([1]; across renal function cohorts, patients with dose reductions): 12.0–12.9 weeks | AEs of torsade de pointes ([1]; patients with ABC): No AEs of torsade de pointes were reported | Median time to first occurrence of QTcF value > 480 ms and an increase from baseline of >60 ms ([1]; patients with ABC): 15 days | AEs leading to discontinuations ([1]; mild RI): 16.0% | Dose modifications owing to renal toxicity ([1]; mild RI): 2.5% | Incidence of thrombocytopenia ([1]; mild RI): 11.0% | On-treatment deaths ([1]; mild RI): 1.3% | QT interval prolongation events ([1]; mild RI): 10.3% | AEs leading to discontinuations ([1]; moderate RI): 25.4% | Dose modifications owing to renal toxicity ([1]; moderate RI): 3.8% | Incidence of thrombocytopenia ([1]; moderate RI): 13.8% | On-treatment deaths ([1]; moderate RI): 5.4% | QT interval prolongation events ([1]; moderate RI): 10.0% | AEs leading to discontinuations ([1]; normal function): 10.1% | Dose modifications owing to renal toxicity ([1]; normal renal function): 0.7% | Incidence of thrombocytopenia ([1]; normal renal function): 7.0% | On-treatment deaths ([1]; normal renal function): 1.4% | QT interval prolongation events ([1]; normal renal function): 6.4% | Ae0-144h Geo-mean (amount excreted into the urine from time 0 to 144 h) ([2]; ESRD, N = 3, single oral dose of ribociclib at 400 mg, Part I and II): 8.11 mg | Renal clearance as share of the apparent clearance ([2]; Study A2116): around 5% | Increase in AUCinf compared with normal renal function ([2]; mild RI): 62% | Increase in Cmax compared with normal renal function ([2]; mild RI): 80% | Increase in AUCinf compared with normal renal function ([2]; moderate RI): 94% | Increase in Cmax compared with normal renal function ([2]; moderate RI): 79% | Increase in AUCinf compared with normal renal function ([2]; severe RI): 167% | Increase in Cmax compared with normal renal function ([2]; severe RI): 130% | Drug–drug interactions with NSAIs (letrozole and anastrozole) or fulvestrant [3]: no drug–drug interactions | PFS HR (95% CI) RIB vs PBO ([4]; mild renal impairment): 0.57 | Median PFS (95% CI) ([4]; mild renal impairment): 24.8 months | PFS HR (95% CI) RIB vs PBO ([4]; moderate renal impairment): 0.64 | Median PFS (95% CI) ([4]; moderate renal impairment): 22.2 months | PFS HR (95% CI) RIB vs PBO ([4]; normal renal function): 0.58 | Median PFS (95% CI) ([4]; normal renal function): 23.8 months | Protein binding (plasma protein): 70% | Effect of RI on PK in covariate analysis [5]: not affected by RI | Intestinal excretion [6]: ~8% | Renal excretion [6]: around 7% | Contribution of renal clearance, share of overall elimination routes ([6]; human absorption, distribution, metabolism, and excretion study): 7% | Hepatic elimination, share of overall pathways ([6]; in humans): 84% | Mean effective half-life ([7]; at 600 mg): 33 to 54 h | Oral clearance in patients with cancer versus non-cancer subjects [7]: generally lower oral clearance | Dose proportionality of exposure ([7]; dose range of 50–1200 mg): slightly over-proportional increases in exposure | Time to maximum observed plasma drug concentration ([7]; previous PK analyses): 1 to 5 h | Subjects with at least one AE (non-cancer subjects; all cohorts): 31.6% | Subjects with treatment-related AEs (non-cancer subjects; all cohorts): 15.8% | Changes from baseline in hematology, chemistry, vital signs, or electrocardiograms (non-cancer subjects; any of the cohorts): No clinically meaningful changes from baseline | Exposure compared with subjects with normal hepatic function ([8]; mild hepatic impairment): similar | Increase in exposure compared with normal hepatic function ([8]; moderate and severe HI): approximately 30% | Maximal increase in exposure ([8]; severe HI): 1.3 fold

N#Cc1ccc(C(c2ccc(C#N)cc2)n2cncn2)cc1 [letrozole]
PK between normal renal function and mild RI [9]: comparable PK

CNC(=O)c1cc2cnc(Nc3ccc(N4CCNCC4)cn3)nc2n1C1CCCC1 [LEQ803]
Exposure of metabolite higher compared with normal renal function ([2]; mild RI): 32% | Exposure of metabolite higher compared with normal renal function ([2]; moderate RI): 47% | Exposure of metabolite higher compared with normal renal function ([2]; severe RI): 80% | Contribution to the pharmacological activity in vivo [10]: no clinically relevant contribution to the pharmacological activity in vivo
